Measured values from ChEMBL document CHEMBL3085705, “Design, chemical synthesis of 3-(9H-fluoren-9-yl)pyrrolidine-2,5-dione derivatives and biological activity against enoyl-ACP reductase (InhA) and Mycobacterium tuberculosis” (2013).
Converted amounts (≈) assume the structure as drawn.

biological target: T1, Enoyl-[acyl-carrier-protein] reductase [NADH] (Mycobacterium tuberculosis) (UniProt P9WGR1); experiment: Inhibition of Mycobacterium tuberculosis InhA expressed in Escherichia coli using trans-2-dodecenoyl-coenzyme-A as substrate at 5 uM
T1 sequence (whole entry): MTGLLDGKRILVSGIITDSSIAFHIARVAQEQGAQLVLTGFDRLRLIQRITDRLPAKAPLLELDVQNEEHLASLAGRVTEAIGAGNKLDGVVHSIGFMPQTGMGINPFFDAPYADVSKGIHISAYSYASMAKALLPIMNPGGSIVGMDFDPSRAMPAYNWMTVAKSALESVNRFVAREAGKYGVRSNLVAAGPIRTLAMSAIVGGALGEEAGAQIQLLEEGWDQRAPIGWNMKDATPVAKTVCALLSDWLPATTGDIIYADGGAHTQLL
Outline: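 Recombinant M. tuberculosis wild-type InhA purified from E. coli. Reaction started by adding InhA (100 nM final) to DD-CoA (50 μM final), NADH (250 μM final) and inhibitor in 30 mM PIPES, 150 mM NaCl, pH 6.8. Percent inhibition taken from initial velocity against a no-inhibitor control. Run in triplicate.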

`O=C1CC(C2c3ccccc3-c3ccccc32)C(=O)N1c1cc(Cl)cc(Cl)c1` (stereo not given) was tested, and the inhibition was 31%.

system: Mycobacterium tuberculosis; experiment: Antimicrobial activity against Mycobacterium tuberculosis H37Rv by two-fold serial dilution method; format: functional
Outline: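 Compounds dissolved in DMSO. Single colony grown in Middlebrook 7H9 with 0.05% Tween 80 and 10% OADC at 37 °C, no shaking, to ~10^8 CFU/mL (OD600 0.8–1.0). Diluted to ~10^7 CFU/mL; 1 μL streaked onto 7H11 agar (0.5% glycerol, 10% OADC) with two-fold serial compound dilutions. MIC is the lowest concentration inhibiting growth. Repeated three times.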

`O=C1CC(C2c3ccccc3-c3ccccc32)C(=O)N1Cc1ccccc1` (single isomer, unassigned) and `O=C(CN1C(=O)CC(C2c3ccccc3-c3ccccc32)C1=O)c1ccccc1` (stereo not given) cannot be ordered by MIC: 45.3 µM (≈ 16 µg/mL) for the first, greater than 41.9 µM for the second.

First: O=C(c1ccc2[nH]ccc2c1)N1CCN(C2c3ccccc3-c3ccccc32)CC1
Second: O=C1CC(C2c3ccccc3-c3ccccc32)C(=O)N1C(=O)c1ccc2[nH]ccc2c1 (stereo not given)
The MIC of the first is higher: greater than 40.7 µM for the first, 39.4 µM (≈ 16 µg/mL) for the second.

Compared with `COc1cc(CN2C(=O)CC(C3c4ccccc4-c4ccccc43)C2=O)cc(OC)c1` (stereo not given), `COc1cc(N2C(=O)CC(C3c4ccccc4-c4ccccc43)C2=O)cc(OC)c1OC` (stereo not given) is lower in MIC: greater than 38.7 µM for the first, 37.3 µM (≈ 16 µg/mL) for the second.

`O=C1CC(C2c3ccccc3-c3ccccc32)C(=O)N1CCc1c[nH]c2ccccc12` (stereo not given) and `O=C(Cc1ccccc1)N1C(=O)CC(C2c3ccccc3-c3ccccc32)C1=O` (stereo not given) cannot be ordered by MIC: greater than 39.4 µM for the first, 41.9 µM (≈ 16 µg/mL) for the second.

Compared with `O=C1CC(C2c3ccccc3-c3ccccc32)C(=O)N1C(=O)c1ccccc1` (racemic), `O=C1CC(C2c3ccccc3-c3ccccc32)C(=O)N1c1ccc(F)cc1` (stereo not given) is higher in MIC: 5.4 µM (≈ 1.98 µg/mL) for the first, greater than 44.8 µM for the second.

First: O=C(O)CC(C(=O)O)C1c2ccccc2-c2ccccc21 (stereo not given)
Second: O=C(CC(C(=O)O)C1c2ccccc2-c2ccccc21)Nc1ccc(F)cc1 (stereo not given)
The MIC of the first is 1.5-fold lower: 28.3 µM (≈ 7.99 µg/mL) for the first, 42.6 µM (≈ 16 µg/mL) for the second.

Going from `O=C(CC(C(=O)O)C1c2ccccc2-c2ccccc21)NNC(=O)c1ccncc1` (stereo not given) to `O=C(CC(C(=O)O)C1c2ccccc2-c2ccccc21)Nc1cc(Cl)cc(Cl)c1` (stereo not given), the MIC falls from 10 µM (≈ 4.01 µg/mL) to 4.7 µM (≈ 2 µg/mL) (2.1-fold).

First: O=C1CC(C2c3ccccc3-c3ccccc32)C(=O)N1c1cc(Cl)cc(Cl)c1 (stereo not given)
Second: O=C1CC(C2c3ccccc3-c3ccccc32)C(=O)N1 (stereo not given)
The MIC of the first is 1.6-fold lower: 19.6 µM (≈ 8 µg/mL) for the first, 30.4 µM (≈ 8 µg/mL) for the second.

`CCCCCCCCCN1C(=O)CC(C2c3ccccc3-c3ccccc32)C1=O` (stereo not given) and `CCCCCCCCC(=O)N1C(=O)CC(C2c3ccccc3-c3ccccc32)C1=O` (stereo not given) are within 1.5-fold of each other in MIC: 41.1 µM (≈ 16 µg/mL) for the first, 39.7 µM (≈ 16 µg/mL) for the second.

`O=C(CC(C(=O)O)C1c2ccccc2-c2ccccc21)NCCc1c[nH]c2ccccc12` (stereo not given) showed an MIC of 37.7 µM (≈ 16 µg/mL).
